Source: PubChem BioAssay
KCNQ1 pot – potentiates or activates the human KCNQ1 potassium channel; CHO-K1 KCNQ1, thallium flux FluxOR fluorescence; stronger effect = higher value; B-score at 10 µM; hit rate 0.35% among 310,000;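 active means fluorescence ratio B-score, a plate-corrected score, at least three library SD, with initial intensity B-score within 5 SD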
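Assay system: CHO-K1 cells stably expressing KCNQ1. Medium: assay buffer for compound exposure, DMSO matched across wells. Timing: 37 °C overnight plating, 90-min dark dye load, 20-min compound pretreatment. Signal: kinetic FluxOR fluorescence, 10 s baseline plus 110 s post-stimulus.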
hERG protect – compounds protecting human hERG from proarrhythmic drug block. hit rate 0.51% among 310,000. activation (rescue from dofetilide block), less the hit threshold, % at 10 µM. CHO-hERG, FluxOR thallium flux, dofetilide IC70 present;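 active means activation above the mean of controls blocked by dofetilide plus 5 SD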;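 further: thallium influx through hERG after potassium depolarization seen as dye fluorescence rise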
KCNK3 inh – human KCNK3 channel inhibition, primary screen | AID 602410 | CHO-KCNK3 thallium flux, FluxOR fluorescence; stronger effect = lower value | B-score at 10 µM | hit rate 0.84% among 340,000;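 active means B-score under library mean minus 4 SD, starting fluorescence ratio at most library mean plus 5 SD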;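 further: more negative B-score means stronger inhibition of thallium flux through KCNK3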
Target sequence (O14649 whole entry, looked up): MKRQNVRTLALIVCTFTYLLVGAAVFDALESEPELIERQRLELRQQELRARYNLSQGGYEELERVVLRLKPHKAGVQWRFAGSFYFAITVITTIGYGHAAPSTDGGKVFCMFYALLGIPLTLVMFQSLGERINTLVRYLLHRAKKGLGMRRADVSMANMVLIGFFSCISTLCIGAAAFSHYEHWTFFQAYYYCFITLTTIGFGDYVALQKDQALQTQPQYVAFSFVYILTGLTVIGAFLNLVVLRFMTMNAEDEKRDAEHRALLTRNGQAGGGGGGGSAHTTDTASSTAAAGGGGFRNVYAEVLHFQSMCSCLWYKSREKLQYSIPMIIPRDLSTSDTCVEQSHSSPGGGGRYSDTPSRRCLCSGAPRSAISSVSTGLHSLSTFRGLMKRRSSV
KCNQ1 block – inhibitors of human KCNQ1 potassium channel; P51787; B-score at 10 µM; CHO-K1 KCNQ1, FluxOR thallium flux fluorescence; stronger effect = higher value; hit rate 1.3% among 310,000;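 active means compounds whose thallium flux B-score, printed positive for inhibition, exceeds three library SD while starting fluorescence stays within three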;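 further: channel opened by potassium depolarization with thallium stimulus after 20 min compound exposure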
KCNK9 inh – human KCNK9 channel inhibition. B-score at 10 µM. hit rate 1.2% among 310,000. HEK293 KCNK9, FluxOR thallium flux fluorescence; stronger effect = lower value;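 active means ratio B-score over 3 SD below the library mean, with starting fluorescence within 5 SD of its mean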;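 further: negative B-score means less thallium flux so channel inhibition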
KCNK3 confirm – confirmation of human KCNK3 two-pore domain potassium channel inhibitors; hit rate 99% among 2,400; AID 651638; CHO-KCNK3 thallium flux, FluxOR fluorescence; 0% buffer, 100% carvedilol maximal block; shares compounds with KCNK3 inh; ratio percent of control, % at 10 µM;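 active means ratio percent of control, averaged over triplicates, above buffer control mean plus 5 SD, cut at about 64% in these data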;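 further: ratio is the fluorescence rise from min to max over baseline after thallium stimulus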
KCNK3 noninduced – counter-screen for KCNK3 inhibitors: effect in non-induced cells. shares compounds with KCNK3 inh. non-induced KCNK3 parental cells, FluxOR thallium flux; stronger effect = lower value. thallium flux ratio (lower = more inhibition) at 10 µM. hit rate 40% among 2,400. AID 651747;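 active means thallium flux ratio, averaged over three wells, more than 5 SD below the buffer control mean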;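 further: host cells are CHO cells without KCNK3 induction; ratio is peak minus trough fluorescence over baseline then normalized to buffer controls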
* marks the source's active call; other numbers are inactive results. Hits are enriched below; roughly 3.1% of the tested compounds scored in any of these assays.

CC(=O)OC1C(N2CCCCC2)c2c(ccc(/C=C/C(=O)N3CCCCC3)c2O)OC1(C)C (centres undefined) was read as KCNQ1 pot inactive, hERG protect -3, KCNK3 inh inactive, KCNQ1 block inactive and KCNK9 inh inactive.
Cc1ccc(NC(=O)C2Cc3ccccc3CN2C(=O)c2ccco2)cc1S(=O)(=O)N(C)C (centres undefined) was read as KCNQ1 pot inactive, hERG protect -4, KCNK3 inh inactive, KCNQ1 block inactive and KCNK9 inh inactive.
Screening c1ccc(CN2CCC(Nc3nc(-c4cccs4)nc4ccccc34)CC2)cc1 returned KCNQ1 pot inactive, hERG protect -41, KCNK3 inh -10*, KCNQ1 block inactive, KCNK9 inh inactive, KCNK3 confirm 126* and KCNK3 noninduced 0.14*.
`COc1ccc(-c2ncc(CN3CCN(CCC(C)C)C(CCO)C3)cn2)cc1` (centres undefined) gave KCNQ1 pot inactive, hERG protect -12, KCNK3 inh inactive, KCNQ1 block inactive and KCNK9 inh inactive.
`COc1cc(C(=O)N/N=C/c2ccc3c(c2)c2ccccc2n3C)ccc1O` gave KCNQ1 pot inactive, hERG protect -21, KCNK3 inh -11*, KCNQ1 block inactive, KCNK9 inh inactive, KCNK3 confirm 100* and KCNK3 noninduced inactive.
`Cc1ccccc1Cn1nc(C)c(NC(=O)c2sc3ccccc3c2Cl)c1C` gave KCNQ1 pot inactive, hERG protect -9, KCNK3 inh -9*, KCNQ1 block inactive, KCNK9 inh inactive, KCNK3 confirm 149* and KCNK3 noninduced 0.11*.
Screening O=C(CCSc1ccccn1)c1ccccc1 returned KCNQ1 pot inactive, hERG protect -12, KCNK3 inh inactive, KCNQ1 block inactive and KCNK9 inh inactive.
`O=C(c1cc(COc2c(F)cccc2F)on1)N1CCC(c2ccncc2)CC1` gave KCNQ1 pot inactive, hERG protect -18, KCNK3 inh inactive, KCNQ1 block inactive and KCNK9 inh inactive.
Screening CN(C)c1ccc(/C=C2\Oc3ccc(C#Cc4cccc(N)c4)cc3C2=O)cc1 returned KCNK3 inh inactive.
For Cc1cc(C)n(C(=O)/C(C#N)=N\Nc2ccccc2[N+](=O)[O-])n1 the results were KCNQ1 pot inactive, hERG protect -21, KCNK3 inh inactive, KCNQ1 block inactive and KCNK9 inh inactive.
`Cn1c(SCc2ccccc2)nc2ccsc2c1=O` gave KCNQ1 pot inactive, hERG protect -11, KCNK3 inh -9.8*, KCNQ1 block inactive, KCNK9 inh inactive, KCNK3 confirm 104* and KCNK3 noninduced inactive.
For O=C(N/N=C/c1c[nH]c2ccccc12)c1ccn(Cc2ccc(Cl)cc2Cl)n1 the results were KCNQ1 pot inactive, hERG protect -6, KCNK3 inh -9.3*, KCNQ1 block inactive, KCNK9 inh inactive, KCNK3 confirm 106* and KCNK3 noninduced 0.15*.
`COc1cc(C(=O)N(CCc2ccccc2)C2=CC3CCC(C2)N3C)cc(OC)c1OC` (centres undefined) gave KCNQ1 pot inactive, hERG protect -7, KCNK3 inh inactive, KCNQ1 block inactive and KCNK9 inh inactive.
Screening O=C(Nc1cc(Cl)ccc1N1CCCCC1)c1cccs1 returned KCNQ1 pot inactive, hERG protect -2, KCNK3 inh -14*, KCNQ1 block inactive, KCNK9 inh -7.3*, KCNK3 confirm 128* and KCNK3 noninduced 0.12*.
`CCCC(=O)Oc1c(S(=O)(=O)c2ccc(C)cc2)c(C)nn1C(C)(C)C` gave KCNQ1 pot inactive, hERG protect -13, KCNK3 inh -8.8*, KCNQ1 block inactive, KCNK9 inh inactive, KCNK3 confirm 90* and KCNK3 noninduced inactive.
For O=C(c1ccc(COc2ccc(Cl)cc2)o1)N1CCN(Cc2ccc3c(c2)OCO3)CC1 the results were KCNQ1 pot inactive, hERG protect -17, KCNK3 inh -9.8*, KCNQ1 block inactive, KCNK9 inh inactive, KCNK3 confirm 146* and KCNK3 noninduced 0.11*.
